Source: article PMC9516706 (JACS Au, 2022)

How the values were obtained:
A431 cells [1] = assay: Cytotoxicity assay; assay type: cell-based, human; details: for Selective cytotoxicity to A431 cells: five different cell lines compared, cell viability assay
Procedure, shortened: (§1)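 Cells were seeded in 96-well plates and grown for 24 h. Medium was then replaced with medium containing the peptide amphiphile, and cells were incubated a further 20 h. Viability was read with WST-8 reagent. Lines were HeLa, A431, MCF-7 and HepG2 cancer cells, plus MvE and HEK293 normal cells.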

[2] = TEM observation of self-assembly; assay type: physicochemical; details: 1.0 wt % in PBS(+), stained with 2.0 wt % phosphotungstic acid, 200 kV
Procedure, shortened: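 A carbon-supported TEM grid was dipped in a 1.0 wt % peptide amphiphile solution in PBS(+) containing Ca²⁺ and Mg²⁺. The grid was dried, negatively stained with 2.0 wt % phosphotungstic acid, and imaged at 200 kV accelerating voltage.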

[3] = test system: HeLa, A431, MCF-7, HepG2, MvE and HEK293 cells; assay: Cytotoxicity assay; assay type: cell-based, human; details: up to 0.1 wt %; four different cell lines
Procedure, shortened: as §1

A431 cells [4] = assay: Fluorescence recovery after photobleaching; assay type: cell-based, human; details: 0.08 wt% C16-E4Y for 1 h, without C16-E4Y recovery within 1 s
A431 tumor = assay: Antitumor activity in vivo, A431-xenografted nude mice; details: same regimen, against PBS control group, n = 6
Procedure, shortened: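 Nude mice with A431 cells injected subcutaneously into the flank. PBS (30 μL) with 1.5 wt % test compound was injected directly into the tumour three times a week for 3 weeks, against a PBS control. Bodyweight was followed during dosing, and tumour volume was taken as longer diameter × shorter diameter² × 0.5. Mice were sacrificed 4 weeks after inoculation; n = 6.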

HepG2 cells = assay: Detection of a peptide amphiphile phosphorylated in cells; assay type: cell-based, human; details: HepG2 cells cultured with 0.05 wt % C16-E4Y; medium and cell lysate
A431 cells [5] = assay: Apoptosis and necrosis detection; assay type: cell-based, human; details: C16-E4Y 0.08 wt %, 1 h, counting at least 1000 cells in CLSM images
Procedure, shortened: (§2)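 Cells were grown on a dish for 24 h, then given medium containing test compound at 0.08 wt % for 1 h. Cells were stained with annexin V-FITC and propidium iodide using an apoptotic/necrotic/healthy cell detection kit. Staining was imaged by CLSM, with PI fluorescence marking membrane-damaged cells.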

HeLa cells = assay: Apoptosis and necrosis detection; assay type: cell-based, human; details: C16-E4Y 0.08 wt %, 1 h, counting at least 1000 cells in CLSM images
Procedure, shortened: as §2

A431 cells [6] = assay: Localization of peptide amphiphiles in cells; assay type: cell-based, human; details: C16-E4Y 0.05 wt % with NBD-C8-E4Y 0.001 wt %, 24 h, ER-tracker and MitoRed, CLSM
[7] = Gel formation of C16-E4Y phosphorylated by tyrosine kinase; assay type: physicochemical; details: C16-E4Y 1 wt%, ATP 15 mM, c-Src kinase 6 µg/mL, 1× kinase buffer, 37 °C, 7 days
A431 cells [8] = assay: Tyrosine kinase inhibitor assay; assay type: cell-based, human

N-palmitoyl-Glu-Glu-Glu-Glu-Phe [C16-E4F]
Selective cytotoxicity to A431 cells (A431 cells [1]): did not exhibit selective cytotoxicity

N-palmitoyl-Glu-Glu-Glu-Glu-Ser [C16-E4S]
Selective cytotoxicity to A431 cells (A431 cells [1]): did not exhibit selective cytotoxicity

N-capryloyl-Glu-Glu-Glu-Glu-Tyr [C8-E4Y]
Self-assembly morphology by TEM [2]: did not form any self-assembly body
Cytotoxicity toward all cell lines tested [3]: did not show cytotoxicity

N-palmitoyl-Glu-Glu-Glu-Glu-Tyr [C16-E4Y]
Fluorescence recovery of ER-tracker after photobleaching (A431 cells [4]): recovered relatively slowly
Self-assembly morphology by TEM [2]: nanosized strings several hundred nanometers in length
Bodyweight of treated mice (A431 tumor): comparable to those of the control group
Intracellular phosphorylation (C16-E4pY by MALDI-TOF/MS) (HepG2 cells): not detected
Cells in early apoptosis (A431 cells [5]): 15.4%
Cells in early apoptosis (HeLa cells): 0.4%
Intracellular localization (A431 cells [6]): accumulated on ER selectively
Cytotoxicity toward A431 cells compared with the other cell lines (A431 cells [1]; 0.05 wt %, 20 h incubation, WST-8, five replicates): remarkably higher cytotoxicity
Dose dependence of cytotoxicity (A431 cells [1]; A431 cells, Figure 3b): dose-dependent
Gelation after incubation with a tyrosine kinase and ATP [7]: partially gelated

N-lauroyl-Glu-Glu-Glu-Glu-Tyr [C12-E4Y]
Self-assembly morphology by TEM [2]: formed only a few isolated short fibers
Cytotoxicity toward all cell lines tested [3]: did not show cytotoxicity

C#Cc1cccc(Nc2ncnc3cc(OCCOC)c(OCCOC)cc23)c1 [erlotinib]
Effect of EGFR inhibitor on the cytotoxicity of C16-E4Y (A431 cells [8]): alleviated the cytotoxicity

N-palmitoyl-Glu-Glu-Glu-Glu [C16-E4]
Selective cytotoxicity to A431 cells (A431 cells [1]): did not exhibit selective cytotoxicity
